Screens as filed in PubChem.
XBP1 UPR activ – activators of adaptive XBP1 UPR arm, primary screen, cell-based, CHO-XBP1 luciferase reporter, luminescence, uHTS; IRE1-XBP1 UPR activation; percent of tunicamycin response, DMSO as zero; activation, % at 20 µM; 0.33% of 330,000 active; AID 463104, 2010;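 active = versus positive control, 20 µM dose yields 30% or more activation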
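Assay system: IRE1-XBP1 luciferase reporter CHO line. Input: 1000 cells/well. Buffer or medium: F12 with 10% serum. Doses: 20 µM, 1% DMSO. Times: overnight seeding at 37 °C, 6 h compound treatment at 37 °C. Technique: Steady-Glo luciferase glow luminescence, 10 min after reagent addition.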
MDM2 E3 inh – MDM2-luciferase reporter signal enhancers, primary screen, MDM2 E3 ligase inhibitor project, cell-based, luminescence, 1536-well | E3 ubiquitin-protein ligase Mdm2 (Homo sapiens), Q00987 | signal enhancement, % at 5 µM | AID 1230, 2008 | 0.11% of 210,000 active | cell-based MDM2 ubiquitination luciferase reporter, 2 h; 0 = plate control, 100 = twice control, blank-subtracted;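 active = signal enhancement of 30% or more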;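 also: luminescence tracks abundance of the self-degrading MDM2-luciferase fusion protein; higher signal means inhibition of MDM2 E3 ligase activity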
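Timing – 2 h compound exposure at 37 °C · Assay system – mammalian cells stably expressing self-ubiquitinating, self-degrading MDM2 E3–luciferase fusion · Amount – 2000 cells seeded into each well · Measure – % luminescence enhancement versus blank-corrected plate control mean · Measured by – SteadyLite luminescence, 15 min reagent step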
UPR CHOP act – activators of apoptotic CHOP UPR arm, primary screen, cell-based, CHO-CHOP luciferase reporter, luminescence, uHTS; UPR activation; percent of tunicamycin response over DMSO baseline; activation, % at 10 µM; 0.34% of 330,000 active; AID 449763, 2010;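 active = at 10 µM dose, activation of 40% or more, normalized to positive control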
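Assay system: CHO cells with stable CHOP pathway luciferase reporter; Buffer or medium: F12 plus 10% serum; Times: 16-18 h cell attachment, then 6 h compound exposure, 37 °C; Signal: luciferase luminescence; Read-out basis: percent activation relative to tunicamycin control; Control set: tunicamycin high control, DMSO low control.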
Dynein cargo inh – inhibitors of GR-EGFP nuclear translocation, primary screen, dynein cargo transport inhibitor project, imaging, high-content, 3617.4 mouse cells | test concentration mostly 20 µM; stimulated with dexamethasone, 1 µM; hits give low values | z-score, hits read low | 0.47% of 220,000 active;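 active = plate z-score of nuclear minus cytoplasmic receptor signal below a set negative limit, without overly bright fluorescence or cell loss, cut at about -3.5 in these data, passing the limit was not always enough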;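 also: z-score of nuclear minus cytoplasmic ring GR-EGFP intensity difference per well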
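Buffer or medium: tet-free, stripped-serum medium; reagent: dexamethasone at 1.0 µM final, 30 min; incubation: 48 h induction, 1 h compound, 30 min dex at 37 °C; measured by: formaldehyde fixation, Hoechst nuclear stain, 10x automated fluorescence imaging; read-out: nuclear-to-cytoplasmic GR-EGFP distribution per well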
B2AR ag – beta2AR agonists driving receptor internalization, primary screen, cell-based, FAP fluorogen, flow cytometry; response, % (test concentration not listed); AID 504454, 2011; 0.43% of 340,000 active; Am2.2-beta2AR cells; Beta-2 adrenergic receptor (Homo sapiens), P07550;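 active = response above a set limit, near 3 SD of response in nonfluorescent compounds, cut at about 42% in these data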
Target sequence (P07550 whole entry, looked up): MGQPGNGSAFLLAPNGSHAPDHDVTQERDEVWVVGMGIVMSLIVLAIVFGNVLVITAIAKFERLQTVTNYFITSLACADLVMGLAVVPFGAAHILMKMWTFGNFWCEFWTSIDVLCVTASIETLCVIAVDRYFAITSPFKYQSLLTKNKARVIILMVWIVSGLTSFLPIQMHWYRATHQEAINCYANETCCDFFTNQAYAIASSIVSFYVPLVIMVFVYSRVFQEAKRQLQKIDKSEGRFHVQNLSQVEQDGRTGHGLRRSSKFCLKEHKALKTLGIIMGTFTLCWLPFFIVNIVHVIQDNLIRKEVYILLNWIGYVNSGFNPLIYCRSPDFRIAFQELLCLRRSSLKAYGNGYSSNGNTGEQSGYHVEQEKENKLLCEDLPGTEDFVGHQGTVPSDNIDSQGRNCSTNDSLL
Mdm2 MdmX PPI – inhibitors of human Mdm2-MdmX association, primary screen, cell-based, luminescence, split luciferase, SaOS-2, uHTS; Protein Mdm4 (Homo sapiens) + E3 ubiquitin-protein ligase Mdm2 (Homo sapiens), …; SaOS-2 split-luciferase Mdm2/MdmX complementation; inhibition, % at 8 µM; 3% of 330,000 active;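 active = inhibition of at least 50% at 8 µM in the primary screen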
Mdm2-MdmX conf – Mdm2-MdmX complex disruptors, retested hits, confirmation, luminescence, single concentration | shares compounds with Mdm2 MdmX PPI | Mdm2-MdmX binding, luminescent assay | inhibition, % at 8 µM | 55% of 10,000 active; in the data active = inhibition above about 40%
FLuc counter – full-length luciferase signal inhibition, confirmation, counter-screen for Mdm2/MdmX interaction inhibitor project, cell-based, single concentration, SaOS-2; AID 504607, 2011; shares compounds with Mdm2 MdmX PPI; 77% of 6,200 active; inhibition, % at 8 µM; SaOS-2 full-length luciferase counterscreen, luminescence;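 active = mean inhibition at 8 µM reaching about 37%, which flags the compound as non-specific, limit read from the data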;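 also: p53-null SaOS-2 cells with luciferase driven by a doxycycline-inducible promoter; compound on cells about two nights before reading with doxycycline added after day one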
A number is an active result. Hits are enriched below; roughly 3.7% of the tested compounds scored in any of these assays.

COc1ccc(OC)c(-c2cc(C(=O)Nc3ccc(F)cc3F)no2)c1 was read as XBP1 UPR activ inactive, MDM2 E3 inh inactive, UPR CHOP act inactive, Dynein cargo inh inactive, B2AR ag inactive, Mdm2 MdmX PPI 58 and Mdm2-MdmX conf inactive.
Screening Cc1nc(C(=O)NCc2ccccc2)sc1C1(C)CC(c2cccc([N+](=O)[O-])c2)=NO1 (stereo unspecified) returned XBP1 UPR activ inactive, MDM2 E3 inh inactive, UPR CHOP act inactive, Dynein cargo inh inactive, B2AR ag inactive, Mdm2 MdmX PPI 64 and Mdm2-MdmX conf inactive.
O=C(Nc1ccc(C(=O)N2CCOCC2)cc1)c1cnn2c(C(F)F)cc(-c3ccccc3)nc12 was read as XBP1 UPR activ inactive, MDM2 E3 inh inactive, UPR CHOP act inactive, Dynein cargo inh inactive, B2AR ag inactive and Mdm2 MdmX PPI inactive.
`CCc1cccc(C)c1NC(=O)COC(=O)c1c2c(nc3ccccc13)/C(=C\c1cccs1)CCC2` gave XBP1 UPR activ inactive, MDM2 E3 inh inactive, UPR CHOP act inactive, Dynein cargo inh inactive, B2AR ag inactive and Mdm2 MdmX PPI inactive.
For COc1ccccc1CNS(=O)(=O)c1cc(C(=O)N(C)Cc2cccnc2)c(Cl)cc1Cl the results were B2AR ag inactive.
O=C(NCCN1CCOCC1)c1ccc(Cl)cc1 was read as XBP1 UPR activ inactive, MDM2 E3 inh inactive, UPR CHOP act inactive, Dynein cargo inh inactive, B2AR ag inactive and Mdm2 MdmX PPI inactive.
C=CCNC(=O)c1c(CS(=O)(=O)c2ccccc2)noc1C(=O)NCc1ccccc1 was read as XBP1 UPR activ inactive, UPR CHOP act inactive, B2AR ag inactive and Mdm2 MdmX PPI inactive.
O=C(Cn1cnc(S(=O)(=O)N2CCCC2)c1)Nc1cccc(F)c1 was read as XBP1 UPR activ inactive, UPR CHOP act inactive, B2AR ag inactive and Mdm2 MdmX PPI inactive.
Screening O=C(CSc1nc2ccc(NC(=O)CSc3nnnn3-c3ccccc3)cc2s1)Nc1ccccc1 returned XBP1 UPR activ inactive, MDM2 E3 inh inactive, UPR CHOP act inactive, Dynein cargo inh inactive, B2AR ag inactive and Mdm2 MdmX PPI inactive.
NNC(=O)c1cc(S(=O)(=O)N2CCOCC2)c[nH]1 was read as XBP1 UPR activ inactive, UPR CHOP act inactive, B2AR ag inactive and Mdm2 MdmX PPI inactive.
`CCN1C(=O)[C@H]2[C@@H](c3ccc(-c4ccc(Cl)c(Cl)c4)c(OC)c3)N[C@@](C)(C(=O)OC)[C@H]2C1=O` gave XBP1 UPR activ inactive, UPR CHOP act inactive, B2AR ag inactive, Mdm2 MdmX PPI 57, Mdm2-MdmX conf 45 and FLuc counter 71.
`Cc1cccc(NC(=O)CSc2nc3ccc(NC(=O)CSc4nnnn4-c4ccccc4)cc3s2)c1C` gave XBP1 UPR activ inactive, MDM2 E3 inh inactive, UPR CHOP act inactive, Dynein cargo inh inactive, Mdm2 MdmX PPI 59 and Mdm2-MdmX conf inactive.
Screening CCN(CC)c1ccc(/C=C2\NC(=O)NC2=O)cc1 returned XBP1 UPR activ inactive, UPR CHOP act inactive, Dynein cargo inh inactive, B2AR ag inactive, Mdm2 MdmX PPI 62.6, Mdm2-MdmX conf 47.6 and FLuc counter 57.9.
`COc1cccc(/C=N/Nc2ncnc3scc(-c4ccccc4)c23)c1O` gave XBP1 UPR activ inactive, MDM2 E3 inh inactive, UPR CHOP act inactive, Dynein cargo inh inactive, B2AR ag inactive, Mdm2 MdmX PPI 81.6, Mdm2-MdmX conf 80.3 and FLuc counter inactive.
For CCOC(=O)c1[nH]c(C)c(C(=O)Nc2cc(Cl)ccc2C)c1C the results were XBP1 UPR activ inactive, MDM2 E3 inh inactive, UPR CHOP act inactive, Dynein cargo inh inactive, B2AR ag inactive, Mdm2 MdmX PPI 66, Mdm2-MdmX conf 72 and FLuc counter 85.
Cc1nn(-c2ccccc2)c(C)c1-c1nnc(-c2c(C)nn(-c3ccccc3)c2C)o1 was read as XBP1 UPR activ inactive, MDM2 E3 inh inactive, UPR CHOP act inactive, Dynein cargo inh inactive, B2AR ag inactive, Mdm2 MdmX PPI 56 and Mdm2-MdmX conf inactive.
`OCC1(CC2CCCCO2)CCN(Cc2cccc(O)c2)CC1` (stereo unspecified) gave XBP1 UPR activ inactive, MDM2 E3 inh inactive, UPR CHOP act inactive, Dynein cargo inh inactive, B2AR ag inactive and Mdm2 MdmX PPI inactive.
CC(C)c1onc(C(=O)N2CCN(C(c3ccccc3)c3ccccc3)CC2)c1[N+](=O)[O-] was read as XBP1 UPR activ inactive, UPR CHOP act inactive, Dynein cargo inh inactive, B2AR ag inactive, Mdm2 MdmX PPI 74.0, Mdm2-MdmX conf 94.5 and FLuc counter 63.9.
CC1(C)CC[C@]2(C(=O)O)CC[C@]3(C)C(=CC[C@@H]4[C@@]5(C)CC[C@H](O[C@@H]6O[C@H](C(=O)O)[C@@H](O)[C@H](O[C@@H]7OC[C@H](O)[C@H](O)[C@H]7O)[C@H]6O)C(C)(C)[C@@H]5CC[C@]43C)[C@@H]2C1 was read as XBP1 UPR activ inactive, UPR CHOP act inactive, B2AR ag inactive, Mdm2 MdmX PPI 79, Mdm2-MdmX conf inactive and FLuc counter 44.
Screening Cc1cc(S(=O)(=O)c2ccc([N+](=O)[O-])cn2)ccc1Br returned XBP1 UPR activ inactive, UPR CHOP act inactive, B2AR ag inactive, Mdm2 MdmX PPI 99, Mdm2-MdmX conf 99 and FLuc counter 39.
`COc1cc(NC(=O)c2ccc(Cl)cc2Cl)ccc1-c1cc2ccccc2oc1=O` gave XBP1 UPR activ 40, MDM2 E3 inh inactive, UPR CHOP act inactive, Dynein cargo inh inactive, B2AR ag inactive, Mdm2 MdmX PPI 57 and Mdm2-MdmX conf inactive.
Screening O=C(Cc1sc(-c2ccccc2)nc1-c1ccccc1)Nc1ccc(Cl)cc1 returned XBP1 UPR activ inactive, MDM2 E3 inh inactive, UPR CHOP act inactive, Dynein cargo inh inactive, B2AR ag inactive, Mdm2 MdmX PPI 59 and Mdm2-MdmX conf inactive.
Cc1ccc(N2C(=O)C(F)(F)C2c2ccccc2)cc1 (stereo unspecified) was read as XBP1 UPR activ inactive, MDM2 E3 inh inactive, UPR CHOP act inactive, Dynein cargo inh inactive, B2AR ag inactive and Mdm2 MdmX PPI inactive.
For NC(=O)c1ccc(NC(=O)COC(=O)c2c3c(nc4ccccc24)/C(=C\c2cccs2)CCC3)cc1 the results were XBP1 UPR activ inactive, MDM2 E3 inh inactive, UPR CHOP act inactive, Dynein cargo inh inactive, B2AR ag inactive, Mdm2 MdmX PPI 85, Mdm2-MdmX conf 75 and FLuc counter 77.
